The record followed here is ChEMBL document CHEMBL4152367, “Discovery of a Potent Thiazolidine Free Fatty Acid Receptor 2 Agonist with Favorable Pharmacokinetic Properties” (J Med Chem, 2018).

A short description of series [1]: Half life in Balb/c mouse at 5 mg/kg, iv by HPLC-MS/MS analysis. The class given is ADME, organism-based. As to conditions: in vivo. The method, boiled down: (§1)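 Balb/c mice dosed at 5 mg/kg iv or 10 mg/kg po. Plasma concentrations over time used to derive t1/2, AUC0–∞, Vd and total clearance (iv), and tmax, Cmax, AUC0–∞ and oral bioavailability (po).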
The nature of series [2]: Metabolic stability in mouse liver microsomes assessed as compound remaining at 1 uM after 1 hr by HPLC method. The class given is ADME, microsome. Particulars: read-out: Stability. The method, boiled down:
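Mouse liver microsomes 0.5 mg/mL with 1 µM test compound in 0.1 M PBS pH 7.4 plus NADPH. Pre-incubated 5 min at 37 °C before microsome addition, then 1 h at 37 °C with shaking. Quenched with ice-cold MeOH/MeCN 1:1, centrifuged; HPLC analysis relative to the 0 min sample.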

Series [3] deals with T1, Oxysterols receptor LXR-beta (Homo sapiens) (UniProt P55055).
T1 sequence (whole entry): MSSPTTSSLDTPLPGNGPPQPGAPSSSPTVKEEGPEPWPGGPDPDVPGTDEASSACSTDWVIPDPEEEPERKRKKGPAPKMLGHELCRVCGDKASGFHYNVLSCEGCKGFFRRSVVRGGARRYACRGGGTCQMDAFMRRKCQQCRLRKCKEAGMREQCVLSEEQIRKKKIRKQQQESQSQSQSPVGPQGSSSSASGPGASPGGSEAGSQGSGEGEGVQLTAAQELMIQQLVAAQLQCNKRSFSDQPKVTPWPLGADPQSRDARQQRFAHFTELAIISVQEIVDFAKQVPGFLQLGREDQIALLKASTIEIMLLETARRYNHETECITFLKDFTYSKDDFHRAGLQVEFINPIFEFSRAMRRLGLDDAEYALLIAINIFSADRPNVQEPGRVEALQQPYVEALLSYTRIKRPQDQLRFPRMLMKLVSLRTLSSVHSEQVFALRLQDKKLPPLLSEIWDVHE
Briefly: Agonist activity at human LXRbeta expressed in Escherichia coli assessed as induction of calcium flux at 10 uM by fluorimetry. For orientation: A change in cytosolic calcium serves as a functional read-out for many receptors and channels.

Series [4] has as its target T2, Peroxisome proliferator-activated receptor gamma (Homo sapiens) (UniProt P37231).
T2 sequence (whole entry): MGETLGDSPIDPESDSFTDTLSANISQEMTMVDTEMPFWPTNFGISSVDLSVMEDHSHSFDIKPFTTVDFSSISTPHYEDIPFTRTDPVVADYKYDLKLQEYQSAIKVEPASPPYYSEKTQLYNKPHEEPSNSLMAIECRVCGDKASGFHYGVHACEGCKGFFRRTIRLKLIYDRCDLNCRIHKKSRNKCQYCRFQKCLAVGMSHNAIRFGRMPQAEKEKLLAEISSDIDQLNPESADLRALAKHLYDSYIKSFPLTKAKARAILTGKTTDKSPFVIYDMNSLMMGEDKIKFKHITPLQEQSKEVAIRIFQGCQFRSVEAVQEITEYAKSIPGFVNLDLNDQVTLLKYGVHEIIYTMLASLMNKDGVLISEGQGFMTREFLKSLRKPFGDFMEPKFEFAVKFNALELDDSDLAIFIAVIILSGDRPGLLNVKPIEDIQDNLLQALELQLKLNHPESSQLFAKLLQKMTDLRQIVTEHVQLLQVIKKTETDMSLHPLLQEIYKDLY
Briefly: Agonist activity at human PPARgamma expressed in Escherichia coli assessed as induction of calcium flux at 10 uM by fluorimetry.

Series [5] can be described thus: Cmax in Balb/c mouse at 10 mg/kg, po by HPLC-MS/MS analysis. Particulars: in vivo. The arrangement: dose 10 mg/kg, route oral. The class given is ADME, organism-based. The method, boiled down:
as §1

Series [6] is described as follows: AUC (0 to infinity) in Balb/c mouse at 5 mg/kg, ip by HPLC-MS/MS analysis. The class given is ADME, organism-based. On the set-up: dose 5 mg/kg, time infinity, route intraperitoneal. As to conditions: in vivo.
A short description of series [7]: Octanol/PBS buffer partition co-efficient, log D of the compound at pH 7.4 after 24 hrs by HPLC analysis. The class given is physicochemical.
Series [8] in a line: Chemical stability of the compound in FaSSIF after 2 hrs. As to conditions: read-out: Stability. The class given is physicochemical. A digest of the protocol: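 Simulated-fluid stability: 50 µM compound in FaSSIF or FaSSGF (from 10 mM DMSO stock), shaken at 37 °C for 0 and 120 min. Quenched with acetonitrile containing 0.5% HCOOH, centrifuged, supernatant by HPLC. Stability from peak area relative to the 0 min sample; duplicates, mean reported.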

The nature of series [9]: Volume of distribution in Balb/c mouse at 5 mg/kg, iv by HPLC-MS/MS analysis. The class given is ADME, organism-based. As to conditions: in vivo. The method, boiled down: as §1
Series [10] concerns the target T2, Peroxisome proliferator-activated receptor gamma (Homo sapiens). Briefly: Antagonist activity at human PPARgamma expressed in Escherichia coli assessed as inhibition of rosiglitazone-induced calcium flux at 10 uM by fluorimetry.
Series [11] addresses T3, Peroxisome proliferator-activated receptor alpha (Homo sapiens) (UniProt Q07869).
T3 sequence (whole entry): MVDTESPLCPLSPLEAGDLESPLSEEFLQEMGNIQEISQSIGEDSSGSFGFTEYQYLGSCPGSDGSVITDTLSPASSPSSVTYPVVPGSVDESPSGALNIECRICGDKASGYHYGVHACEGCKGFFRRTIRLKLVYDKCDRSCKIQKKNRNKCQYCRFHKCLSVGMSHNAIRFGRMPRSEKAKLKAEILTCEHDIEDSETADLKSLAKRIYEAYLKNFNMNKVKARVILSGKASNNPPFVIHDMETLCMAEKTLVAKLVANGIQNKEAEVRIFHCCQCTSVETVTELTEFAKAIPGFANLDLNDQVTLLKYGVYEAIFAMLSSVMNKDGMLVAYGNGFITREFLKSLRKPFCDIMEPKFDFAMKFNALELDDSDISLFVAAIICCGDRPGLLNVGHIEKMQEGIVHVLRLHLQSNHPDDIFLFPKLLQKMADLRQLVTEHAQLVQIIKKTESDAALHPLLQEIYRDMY
Briefly: Agonist activity at human PPARalpha expressed in Escherichia coli assessed as induction of calcium flux at 10 uM by fluorimetry.

For series [12], the target named is Free fatty acid receptor 1 (Homo sapiens) (UniProt O14842). In words: Agonist activity at human FFA1R expressed in HEK293 cells assessed as induction of calcium flux at 10 uM by fluorimetry. The class given is functional, cell-based.
Free fatty acid receptor 1 (Homo sapiens), sequence (O14842 whole entry): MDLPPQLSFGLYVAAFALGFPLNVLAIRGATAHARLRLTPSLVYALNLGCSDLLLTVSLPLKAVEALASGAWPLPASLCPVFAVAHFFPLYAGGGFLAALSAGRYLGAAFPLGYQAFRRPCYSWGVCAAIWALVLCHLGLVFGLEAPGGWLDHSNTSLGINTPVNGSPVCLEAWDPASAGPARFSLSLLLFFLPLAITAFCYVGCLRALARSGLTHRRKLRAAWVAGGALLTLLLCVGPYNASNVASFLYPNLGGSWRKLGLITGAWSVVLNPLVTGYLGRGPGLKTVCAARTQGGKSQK
A short description of series [13]: Oral bioavailability in Balb/c mouse at 10 mg/kg by HPLC-MS/MS analysis. The class given is ADME, organism-based. Particulars: in vivo. A digest of the protocol:
as §1

A short description of series [14]: Total clearance in Balb/c mouse at 5 mg/kg, iv by HPLC-MS/MS analysis. As to conditions: in vivo. The class given is ADME, organism-based. A digest of the protocol:
as §1

A short description of series [15]: AUC (0 to infinity) in Balb/c mouse at 10 mg/kg, po by HPLC-MS/MS analysis. Particulars: in vivo. The class given is ADME, organism-based. On the set-up: dose 10 mg/kg, route oral, time infinity. A digest of the protocol: as §1
Series [16] in a line: Metabolic stability in Balb/c mouse primary hepatocytes assessed as compound recovery after 2 hrs by LC-MS/MS analysis. The class given is ADME, cell-based, Hepatocyte. Particulars: read-out: Drug recovery.

The source made the active and inactive calls. No cut-off for these calls is given here.

Molecule `Cc1noc(C)c1-c1ccc(C(=O)N2[C@@H](c3ccccc3Cl)SC[C@H]2C(=O)O)cc1` yielded a half-life in series [1] of 2.3 h. Besides, in series [2], the remaining at 1 h, 1 µM turned out to be 82%. In addition, the outcome in [3], in series [4], in [11] and in series [12] was inactive. The same molecule gave a Cmax in [5] of 2880 ng/mL. Further, the area under the curve AUC(0-inf) in [6] is 1010 ng·h/mL; in series [15], 2600 ng·h/mL. Also, the pH-dependent lipophilicity (logD) at 24 h in series [7] is 0.94. The remaining at 2 h in series [8] was 95%; in series [16] it was 72%. The same molecule registered a Vd in [9] of 4.05 L/kg. Besides, in [10], the inhibition entry was “inactive”. Moreover, in series [13], the bioavailability was found to be 32%. In series [14], this molecule returned a clearance of 20.3 mL/min/kg.

Broadly, the half-life is the time in which the quantity being followed falls by half. Lower therefore signals fast loss. A word on the Cmax: it is the maximum level reached in the sampled fluid or tissue. By AUC(0-inf) is commonly meant total exposure, with the tail of the curve extrapolated. For orientation: logD means lipophilicity at a set pH, counting ionised and neutral species. Higher therefore signals higher lipophilicity. Broadly, the Vd is the apparent volume that relates the amount in the body to the concentration in plasma or blood. Read a low Vd as little distribution into tissue. The term bioavailability denotes the share of a dose that reaches the circulation, judged against a reference dose that is usually intravenous. Low values mean poor availability, high ones good availability. By clearance is commonly meant the volume of plasma or blood freed of the substance per unit of time. A high value points to efficient removal.
